In ChEMBL document CHEMBL4152263, “Novel anticancer hybrids from diazen-1-ium-1,2-diolate nitric oxide donor and ROS inducer plumbagin: Design, synthesis and biological evaluations” (Eur J Med Chem, 2018):
Calls of active or inactive are those of the source. No cut-off for these calls is given here.

Tests used:
HepG2 [1] = test: Cytotoxicity against human HepG2 cells assessed as growth inhibition at 10 uM after 48 hrs by MTT assay relative to control; type: functional; conditions: HepG2, 48 h, read-out: GI
How it was run: (§1)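 Single-concentration MTT screen. Cells were seeded, allowed to adhere for 24 h, and exposed to compound for 48 h. MTT (5 mg/mL) was added for the last 4 h, then DMSO, with absorbance read at 570 nm. Result is inhibition rate (%) at the stated concentration; mean of three independent experiments.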

A549 [2] = test: Cytotoxicity against human A549 cells assessed as growth inhibition at 10 uM after 48 hrs by MTT assay relative to control; type: functional; conditions: A549, 48 h, read-out: GI; how it was run: as §1
MDA-MB-231 [3] = test: Cytotoxicity against human MDA-MB-231 cells assessed as growth inhibition at 10 uM after 48 hrs by MTT assay relative to control; type: functional; conditions: MDA-MB-231, 48 h, read-out: GI; how it was run: as §1
MDA-MB-231 [4] = test: Cytotoxicity against human MDA-MB-231 cells assessed as growth inhibition after 48 hrs by MTT assay; type: functional, cell-based; conditions: MDA-MB-231, 48 h
How it was run: (§2)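 Cells seeded at 5.0 × 10^4/ml and left 24 h to adhere, then exposed to a range of test-compound concentrations for 44 h. MTT (5 mg/mL) was added for a further 4 h at 37 °C. Supernatant was removed, DMSO added, and OD read at 570 nm. IC50 after 48 h total exposure; mean ± SD, n = 3.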

A549 [5] = test: Induction of reactive oxygen species formation in human A549 cells at 5 uM after 24 hrs by DCFH-DA probe-based flow cytometric analysis relative to control; type: functional
[6] = Drug metabolism in human A549 cells assessed as nitric oxide production at 5 uM after 24 hrs by Griess assay; type: ADME, cell-based; conditions: a549, 24 h
How it was run: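 A549 cells were plated at 5.0 × 10^4/ml and treated in triplicate with compound at 5 μM for varying times up to 24 h. NO release was quantified as nitrite plus nitrate by Griess assay (commercial kit); mean ± SD, n = 3.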

A549 [7] = test: Induction of apoptosis in human A549 cells assessed as early apoptotic cells at 4 uM after 24 hrs by FITC-annexin V/propidium iodide staining-based flow cytometric analysis (reference value: 1.87%); type: functional
A549 [8] = test: Cytotoxicity against human A549 cells assessed as growth inhibition at 5 uM after 24 hrs in presence of nitric oxide scavenger carboxy-PTIO by MTT assay
HCT-116 = test: Cytotoxicity against human HCT116 cells assessed as growth inhibition after 48 hrs by MTT assay; type: functional, cell-based; conditions: HCT-116, 48 h; how it was run: as §2
A549 [9] = test: Induction of apoptosis in human A549 cells assessed as late apoptotic cells at 2 uM after 24 hrs by FITC-annexin V/propidium iodide staining-based flow cytometric analysis (reference value: 0.36%); type: functional
A549 [10] = test: Induction of apoptosis in human A549 cells assessed as necrotic cells at 4 uM after 24 hrs by FITC-annexin V/propidium iodide staining-based flow cytometric analysis (reference value: 0.055%); type: functional
A549 [11] = test: Induction of apoptosis in human A549 cells assessed as early apoptotic cells at 2 uM after 24 hrs by FITC-annexin V/propidium iodide staining-based flow cytometric analysis (reference value: 1.87%); type: functional
HK-2 = test: Cytotoxicity against human HK2 cells assessed as growth inhibition after 48 hrs by MTT assay; type: cell-based; conditions: HK-2, 48 h; how it was run: as §2
A549 [12] = test: Induction of apoptosis in human A549 cells assessed as increase in late apoptotic cells after 24 hrs by FITC-annexin V/propidium iodide staining-based flow cytometric analysis; type: functional, cell-based
A549 [13] = test: Induction of apoptosis in human A549 cells assessed as necrotic cells at 1 uM after 24 hrs by FITC-annexin V/propidium iodide staining-based flow cytometric analysis (reference value: 0.055%); type: functional
A549 [14] = test: Induction of apoptosis in human A549 cells assessed as viable cells at 4 uM after 24 hrs by FITC-annexin V/propidium iodide staining-based flow cytometric analysis (reference value: 97.7%); type: functional; conditions: A549, 24 h, read-out: Activity
A549 [15] = test: Induction of apoptosis in human A549 cells assessed as early apoptotic cells at 1 uM after 24 hrs by FITC-annexin V/propidium iodide staining-based flow cytometric analysis (reference value: 1.87%); type: functional
A549 [16] = test: Cytotoxicity against human A549 cells assessed as growth inhibition after 48 hrs by MTT assay; type: functional, cell-based; conditions: A549, 48 h; how it was run: as §2
A549 [17] = test: Induction of apoptosis in human A549 cells assessed as late apoptotic cells at 1 uM after 24 hrs by FITC-annexin V/propidium iodide staining-based flow cytometric analysis (reference value: 0.36%); type: functional
A549 [18] = test: Induction of apoptosis in human A549 cells assessed as necrotic cells at 2 uM after 24 hrs by FITC-annexin V/propidium iodide staining-based flow cytometric analysis (reference value: 0.055%); type: functional
A549 [19] = test: Induction of apoptosis in human A549 cells assessed as late apoptotic cells at 4 uM after 24 hrs by FITC-annexin V/propidium iodide staining-based flow cytometric analysis (reference value: 0.36%); type: functional
[20] = Drug metabolism in human A549 cells assessed as nitric oxide production at 5 uM after 24 hrs in presence of nitric oxide scavenger carboxy-PTIO by Griess assay; type: ADME, cell-based; conditions: a549, 24 h
How it was run: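 A549 cells were pre-incubated with the NO scavenger carboxy-PTIO (50 μM) for 1 h, then treated with compound (5 μM) for 24 h. Proliferation was read by MTT and NO by Griess assay (nitrite/nitrate); mean ± SD of three independent experiments.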

A549 [21] = test: Induction of apoptosis in human A549 cells assessed as viable cells at 2 uM after 24 hrs by FITC-annexin V/propidium iodide staining-based flow cytometric analysis (reference value: 97.7%); type: functional; conditions: A549, 24 h, read-out: Activity
HepG2 [22] = test: Cytotoxicity against human HepG2 cells assessed as growth inhibition after 48 hrs by MTT assay; type: functional, cell-based; conditions: HepG2, 48 h; how it was run: as §2
WRL68 = test: Cytotoxicity against human WRL68 cells assessed as growth inhibition after 48 hrs by MTT assay; type: cell-based; conditions: WRL68, 48 h; how it was run: as §2
A549 [23] = test: Induction of apoptosis in human A549 cells assessed as viable cells at 1 uM after 24 hrs by FITC-annexin V/propidium iodide staining-based flow cytometric analysis (reference value: 97.7%); type: functional; conditions: A549, 24 h, read-out: Activity
HepG2 [24] = test: Cytotoxicity against human HepG2 cells assessed as growth inhibition at 20 uM after 48 hrs by MTT assay relative to control; type: functional; conditions: HepG2, 48 h, read-out: GI; how it was run: as §1
MDA-MB-231 [25] = test: Cytotoxicity against human MDA-MB-231 cells assessed as growth inhibition at 20 uM after 48 hrs by MTT assay relative to control; type: functional; conditions: MDA-MB-231, 48 h, read-out: GI; how it was run: as §1
A549 [26] = test: Cytotoxicity against human A549 cells assessed as growth inhibition at 20 uM after 48 hrs by MTT assay relative to control; type: functional; conditions: A549, 48 h, read-out: GI; how it was run: as §1

Structure (SMILES)	inhibition of growth at 10 µM (HepG2 [1])	inhibition of growth at 10 µM (A549 [2])	inhibition of growth at 10 µM (MDA-MB-231 [3])	IC50 (MDA-MB-231 [4])	IC50 (HCT-116)	IC50 (HK-2)	IC50 (A549 [16])	IC50 (HepG2 [22])	IC50 (WRL68)	further results
CC1=C(CCC(=O)OCCCO/[N+]([O-])=N/N2CCOCC2)C(=O)c2c(O)cccc2C1=O	28%	26.9%	28.6%							
CC1=C(CCCC(=O)OCO/[N+]([O-])=N/N2CCOCC2)C(=O)c2c(O)cccc2C1=O	75.4%	91.2%	88.3%	4.12 µM	4.21 µM	23.5 µM	3.48 µM	5.52 µM	> 40 µM	fold change (FC) (A549 [5]): 1.64; Drug metabolism [6]: Metabolite_Detected; Activity (A549 [7]): 6.93%; growth inhibition (GI) (A549 [8]): inactive; Activity (A549 [9]): 10.1%; Activity (A549 [10]): 17.3%; Activity (A549 [11]): 3.74%; Activity (A549 [12]): Dose-dependent effect; Activity (A549 [13]): 1.56%; viability at 4 µM (A549 [14]): 45.4%; Activity (A549 [15]): 2.09%; Activity (A549 [17]): 4.18%; Activity (A549 [18]): 6.53%; Activity (A549 [19]): 30.3%; Drug metabolism [20]: Metabolite_Notdetected; viability at 2 µM (A549 [21]): 79.6%; viability at 1 µM (A549 [23]): 92.2%
CC1=C(CCCC(=O)OCCO/[N+]([O-])=N/N2CCOCC2)C(=O)c2c(O)cccc2C1=O	25%	23.7%	26.2%							
CC1=C(CCC(=O)OCO/[N+]([O-])=N/N2CCCCC2)C(=O)c2c(O)cccc2C1=O	35.1%	45%	40.1%	11.7 µM	20.2 µM	27.7 µM	10.8 µM	14.4 µM	28.2 µM	
CC1=C(CCCC(=O)OCCCCO/[N+]([O-])=N/N2CCOCC2)C(=O)c2c(O)cccc2C1=O	32.2%	38.2%	30.6%							
CC1=C(CCCC(=O)O)C(=O)c2c(O)cccc2C1=O										inhibition of growth at 20 µM (HepG2 [24]): 28.6%; inhibition of growth at 20 µM (MDA-MB-231 [25]): 9.9%; inhibition of growth at 20 µM (A549 [26]): 8.5%
CC1=C(CCCC(=O)OCCCO/[N+]([O-])=N/N2CCOCC2)C(=O)c2c(O)cccc2C1=O	8.2%	11.3%	9.5%							
CC1=C(CCC(=O)OCCO/[N+]([O-])=N/N2CCOCC2)C(=O)c2c(O)cccc2C1=O	32.5%	30.3%	35.7%							
[O-]/[N+](=N\OCCl)N1CCOCC1	16.4%	19.1%	13.3%							
CC1=C(CCC(=O)OCCCCO/[N+]([O-])=N/N2CCOCC2)C(=O)c2c(O)cccc2C1=O	28.8%	24.4%	29.4%							
CC1=C(CCCC(=O)OCO/[N+]([O-])=N/N2CCCCC2)C(=O)c2c(O)cccc2C1=O	80.3%	86.7%	83.6%	4.92 µM	5.26 µM	17.7 µM	4.27 µM	6.68 µM	> 40 µM	Drug metabolism [6]: Metabolite_Detected; growth inhibition (GI) (A549 [8]): inactive; Drug metabolism [20]: Metabolite_Notdetected
CC1=C(CCC(=O)OCO/[N+]([O-])=N/N2CCCC2)C(=O)c2c(O)cccc2C1=O	29.8%	32.9%	31.6%	15.2 µM	17.2 µM	25.6 µM	16.4 µM	17.8 µM	19.5 µM	
[O-]/[N+](=N\OCCl)N1CCCCC1	17.6%	10.8%	11.4%							
CC1=CC(=O)c2c(O)cccc2C1=O [PLUMBAGIN]	58.9%	60.7%	73.8%	6.5 µM	9.8 µM	23.6 µM	8.9 µM	9.17 µM	15.4 µM	fold change (FC) (A549 [5]): 1.34
CC1=C(CCC(=O)OCO/[N+]([O-])=N/N2CCOCC2)C(=O)c2c(O)cccc2C1=O	31.3%	40.3%	37.2%	13.5 µM	15.6 µM	24.6 µM	12.3 µM	16.5 µM	19.3 µM	
CC1=C(CCCC(=O)OCO/[N+]([O-])=N/N2CCCC2)C(=O)c2c(O)cccc2C1=O	69.7%	65.6%	70.8%	6.97 µM	9.32 µM	18.1 µM	9.24 µM	7.12 µM	16.6 µM	
